Assay results as given in ChEMBL document CHEMBL1129593, “Halogenated mazindol analogs as potential inhibitors of the cocaine binding site at the dopamine transporter” (J Med Chem, 1996).
pIC50: −log10 of the molar value.

Legend:
[1] = biological target: T1, Sodium-dependent dopamine transporter (Rattus norvegicus, UniProt P23977); test: Inhibition of [3H]WIN-35428 binding to the dopamine transporter in rat brain; type: tissue-based
In short: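 Striatal tissue from male Sprague-Dawley rats (200-250 g), 0.1 mg original wet weight per tube. Nonspecific binding was defined with 30 µM (R)-(-)-cocaine. Stopped by filtration through polyethylenimine-soaked GF/B filters with three ice-cold buffer washes. Equilibrium binding analysis.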

[2] = biological target: Sodium-dependent dopamine transporter (Rattus norvegicus) (UniProt P23977); test: The ratio of uptake/binding at Dopamine transporter; type: functional
[3] = biological target: T1, Sodium-dependent dopamine transporter; test: Inhibition of [3H]dopamine uptake at the dopamine transporter in rat striatal tissue; type: functional, tissue-based, Striatum
In short: (§1)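 Crude synaptosomes were made from rat striatum: homogenised in 0.32 M sucrose, spun at 800g for 10 min, then at 27000g for 20 min. They were resuspended in Krebs-Hepes (pH 7.35) containing NaCl, KCl, KH₂PO₄, CaCl₂, MgSO₄, Hepes, glucose, ascorbic acid and nialamide. Preincubated with compound for 10 min at 30 °C, then given [³H]dopamine for 10 min and filtered.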

[4] = biological target: T2, Sodium-dependent serotonin transporter (Rattus norvegicus, UniProt P31652); test: Compound was tested for inhibition of [3H]citalopram binding at the serotonin transporter in rat fore brain membranes; type: cell membranes, Membrane
[5] = biological target: Norepinephrine transporter (Rattus norvegicus) (UniProt Q9WTR4); test: Compound was tested for inhibition of [3H]DMI binding at the Norepinephrine transporter in rat cortical membranes at (10e-5) M; type: cell membranes; conditions: Membrane; concentration not given here
[6] = biological target: T2, Sodium-dependent serotonin transporter; test: Compound was tested for inhibition of [3H]5-HT reuptake at Serotonin transporter
[7] = biological target: T1, Sodium-dependent dopamine transporter; test: Compound was tested for inhibition of [3H]dopamine uptake at the dopamine transporter in rat […] tissue; type: tissue-based, Striatum; in short: as §1
[8] = biological target: Norepinephrine transporter (Rattus norvegicus) (UniProt Q9WTR4); test: Compound was tested for inhibition of [3H]-DMI binding at the Norepinephrine transporter in rat cortical membranes at (10e-5) M; type: cell membranes; conditions: Membrane; concentration not given here

T1 sequence (P23977 whole entry): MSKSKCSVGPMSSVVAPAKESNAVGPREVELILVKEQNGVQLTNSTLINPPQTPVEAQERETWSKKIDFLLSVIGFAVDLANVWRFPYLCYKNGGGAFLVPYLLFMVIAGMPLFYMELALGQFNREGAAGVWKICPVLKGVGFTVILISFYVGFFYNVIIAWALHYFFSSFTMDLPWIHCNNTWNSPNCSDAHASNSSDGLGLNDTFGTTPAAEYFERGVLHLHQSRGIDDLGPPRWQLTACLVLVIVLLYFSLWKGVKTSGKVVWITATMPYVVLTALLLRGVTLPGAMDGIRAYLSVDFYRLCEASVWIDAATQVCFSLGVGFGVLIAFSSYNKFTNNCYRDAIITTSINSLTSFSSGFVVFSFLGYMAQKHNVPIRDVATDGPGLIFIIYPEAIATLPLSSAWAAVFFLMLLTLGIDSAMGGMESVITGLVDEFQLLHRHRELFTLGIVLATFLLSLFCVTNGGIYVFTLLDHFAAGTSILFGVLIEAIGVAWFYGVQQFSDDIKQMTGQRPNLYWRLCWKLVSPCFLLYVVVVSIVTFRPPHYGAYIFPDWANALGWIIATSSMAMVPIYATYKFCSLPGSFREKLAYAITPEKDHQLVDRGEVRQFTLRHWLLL
Sequence of Sodium-dependent dopamine transporter (Rattus norvegicus) (P23977 whole entry): as above
T2 sequence (P31652 whole entry): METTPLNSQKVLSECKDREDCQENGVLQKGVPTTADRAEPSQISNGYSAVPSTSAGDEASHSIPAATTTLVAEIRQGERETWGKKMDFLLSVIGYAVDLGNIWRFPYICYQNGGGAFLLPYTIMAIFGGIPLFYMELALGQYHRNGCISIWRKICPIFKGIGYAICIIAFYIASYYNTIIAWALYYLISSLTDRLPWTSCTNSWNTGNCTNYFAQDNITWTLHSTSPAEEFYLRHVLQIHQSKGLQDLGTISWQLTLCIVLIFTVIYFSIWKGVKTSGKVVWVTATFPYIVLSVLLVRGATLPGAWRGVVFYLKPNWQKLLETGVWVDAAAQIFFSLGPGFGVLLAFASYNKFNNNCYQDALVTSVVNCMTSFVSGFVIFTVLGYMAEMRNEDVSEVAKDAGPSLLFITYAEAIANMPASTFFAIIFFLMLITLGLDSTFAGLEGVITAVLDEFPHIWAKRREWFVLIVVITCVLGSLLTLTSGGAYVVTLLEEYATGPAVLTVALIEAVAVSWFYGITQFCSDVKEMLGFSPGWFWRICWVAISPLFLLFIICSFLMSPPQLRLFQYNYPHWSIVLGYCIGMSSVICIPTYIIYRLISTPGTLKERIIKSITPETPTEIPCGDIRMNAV
Sequence of Norepinephrine transporter (Rattus norvegicus) (Q9WTR4 as listed by the source): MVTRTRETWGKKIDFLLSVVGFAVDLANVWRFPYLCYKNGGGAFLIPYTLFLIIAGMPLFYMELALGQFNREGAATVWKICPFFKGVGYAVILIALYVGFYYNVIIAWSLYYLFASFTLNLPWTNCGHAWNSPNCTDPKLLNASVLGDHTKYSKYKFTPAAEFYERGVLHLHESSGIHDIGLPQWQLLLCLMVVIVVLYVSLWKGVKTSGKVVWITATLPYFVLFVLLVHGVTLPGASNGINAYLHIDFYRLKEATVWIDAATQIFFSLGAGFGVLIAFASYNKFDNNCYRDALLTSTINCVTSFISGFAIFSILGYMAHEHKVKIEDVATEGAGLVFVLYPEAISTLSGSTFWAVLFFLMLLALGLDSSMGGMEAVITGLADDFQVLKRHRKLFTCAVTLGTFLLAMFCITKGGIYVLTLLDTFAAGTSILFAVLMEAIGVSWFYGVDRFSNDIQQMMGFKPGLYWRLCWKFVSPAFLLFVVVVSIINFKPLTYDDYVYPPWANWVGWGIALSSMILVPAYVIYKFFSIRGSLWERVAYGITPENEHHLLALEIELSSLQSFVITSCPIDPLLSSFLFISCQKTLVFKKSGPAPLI

| Compound | pIC50 [1] | Uptake/Binding ratio [2] | pIC50 [3] | pIC50 [4] | inhibition [5] | pIC50 [6] | pIC50 [7] | inhibition [8] |
| --- | --- | --- | --- | --- | --- | --- | --- | --- |
| OC1(c2ccc(Cl)cc2Cl)c2ccccc2C2=NCCN21 (stereo not given) | 7.12 | 1.2 | 7.04 |  |  |  |  |  |
| OC1(c2ccccc2)c2ccccc2C2=NCCN21 (stereo not given) | 7.18 | 1.9 | 6.91 |  |  |  |  |  |
| OC1(c2ccccc2)c2cc(Cl)ccc2C2=NCCN21 (stereo not given) | 7.06 | 0.6 | 7.26 |  |  |  |  |  |
| OC1(c2ccccc2Cl)c2ccccc2C2=NCCN21 (stereo not given) | 6.53 | 2.6 | 6.11 |  |  |  |  |  |
| OC1(c2ccccc2)c2cc(F)ccc2C2=NCCN21 (stereo not given) | 7.53 | 2.6 | 7.11 |  |  |  |  |  |
| OC1(c2ccc(Cl)c(Cl)c2)c2ccccc2C2=NCCN21 (stereo not given) | 8.60 | 0.6 | 8.85 |  |  |  |  |  |
| OC1(c2ccc(F)cc2)c2cc(Cl)ccc2C2=NCCN21 (stereo not given) | 7.28 | 1 | 7.28 |  |  |  |  |  |
| OC1(c2ccc(Cl)c(Cl)c2)c2ccccc2C2=NCCCCN21 (stereo not given) | 8.77 | 0.2 | 9.59 |  |  |  |  |  |
| OC1(c2ccccc2)c2c(Cl)cccc2C2=NCCN21 (stereo not given) | 7.24 |  | 7.24 |  |  |  |  |  |
| OC1(c2ccccc2F)c2ccccc2C2=NCCCN21 (stereo not given) | 7.63 | 3.8 | 7.05 |  |  |  |  |  |
| OC1(c2ccc(F)cc2)c2ccccc2C2=NCCCN21 (stereo not given) | 8.49 |  | 8.07 |  |  |  |  |  |
| OC1(c2ccc(Cl)cc2)c2ccccc2C2=NCCCCN21 (stereo not given) | 8.82 | 2.3 | 8.47 | 5.90 |  |  |  |  |
| OC1(c2ccc(Cl)cc2)c2cc(F)ccc2C2=NCCN21 (stereo not given) | 8.19 | 2.3 | 7.82 |  |  |  |  |  |
| OC1(c2ccccc2)c2ccccc2C2=NCCCCN21 (stereo not given) | 8.23 | 2 | 7.96 |  |  |  |  |  |
| OC1(c2ccc(Cl)cc2)c2ccccc2C2=NCCN21 (stereo not given) [MAZINDOL] |  |  |  |  | 60% | 6.64 |  |  |
| CC1(C)CN=C2c3ccccc3C(O)(c3ccc(Cl)cc3)N2C1 (stereo not given) | 8.20 | 0.3 | 8.77 |  |  |  |  |  |
| CC1(C)CN2C(=N1)c1ccccc1C2(O)c1ccc(Cl)cc1 (stereo not given) | 7.30 |  |  |  |  |  | 6.97 |  |
| OC1(c2ccc(I)cc2)c2ccccc2C2=NCCN21 (stereo not given) | 7.76 | 0.8 | 7.85 |  |  |  |  |  |
| OC1(c2ccc(Cl)cc2)c2cc(Cl)c(Cl)cc2C2=NCCN21 (stereo not given) | 7.87 |  |  |  |  |  |  |  |
| OC1(c2cccc(Cl)c2)c2ccccc2C2=NCCCN21 (stereo not given) | 9.00 | 1.3 | 8.89 |  |  |  |  |  |
| OC1(c2cccc(Cl)c2)c2ccccc2C2=NCCN21 (stereo not given) | 8.37 | 2.1 | 8.04 |  |  |  |  |  |
| OC1(c2ccc(F)cc2)c2ccccc2C2=NCCN21 (stereo not given) | 7.88 | 1.9 | 7.60 |  |  |  |  |  |
| OC1(c2ccccc2)c2ccccc2C2=NCCCN21 (stereo not given) | 8.24 | 3.1 | 7.74 |  |  |  |  |  |
| OC1(c2ccc(Br)cc2)c2ccccc2C2=NCCN21 (stereo not given) | 8.59 | 3.3 | 8.07 |  |  |  |  |  |
| OC1(c2ccc(Cl)cc2)c2ccccc2C2=NCCCN21 (stereo not given) | 8.77 | 0.8 | 8.85 | 5.98 |  |  |  | 62.8% |
| OC1(c2cccc(F)c2)c2ccccc2C2=NCCCN21 (stereo not given) | 8.70 | 1.6 | 8.51 |  |  |  |  |  |
